This note sets out measurements from ChEMBL document CHEMBL1240485, “Glycopeptide dendrimer colchicine conjugates targeting cancer cells” (Bioorg Med Chem, 2010).

Calls of active or inactive are those of the source. No cut-off for these calls is given here. Bridge positions count the residues as written; N and C are the ends. Square brackets hold non-standard residues; d marks the D form. Peptide text beside a SMILES is read from it. I, II: the chains in the order shown. * marks the point of attachment. X1 = COc1cc2c(c(OC)c1OC)-c1ccc(OC)c(=O)cc1[C@@H](N(C(C)=O)C(=O)[C@H](CS)N*)CC2; X2 = O=C(CCS[C@@H]1O[C@H](CO)[C@H](O)[C@H](O)[C@H]1O)*; βGal = OC[C@H]1O[C@@H](*)[C@H](O)[C@@H](O)[C@H]1O; Dap = NC[C@H](N)C(=O)O; Mpa = O=C(O)CCS

The subject of data set [1] is Jurkat. Briefly: Cytotoxicity against human Jurkat cells after 48 hrs. The format is functional. The note with it: read-out: LD50 (the source's name). Put shortly: (§1)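 Jurkat cells were grown in RPMI with 10% FCS, penicillin/streptomycin and L-glutamine at 37 °C and 5% CO2. They were seeded at 50,000 cells/mL and cultured overnight, then given compound from sterile water stock and held 48 h. Propidium iodide was added 2 min before FACS (excitation 488 nm). Dead cells were counted at 5 µM final. LD50 was derived from dose–response curves.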

Data set [2] relates to Jurkat. Briefly: Cytotoxicity against human Jurkat cells assessed as dead cells at 5 uM after 48 hrs by propidium iodide-based FACS flow cytometry. It is filed as functional. Put shortly: as §1
A general note: In flow cytometry, cells or beads pass a laser one at a time.

The test system of the next data set is MEF. Briefly: Cytotoxicity against MEF cells assessed as dead cells at 5 uM after 48 hrs by visual cell counting under the microscope. As to conditions: mouse.
Data set [3] relates to Jurkat. Briefly: Cytotoxicity against human Jurkat cells at 5 uM after 48 hrs. The format is functional, cell-based. Put shortly:
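Jurkat cells (RPMI, 10% FCS, 37 °C, 5% CO2) seeded at 50,000 cells per mL, grown overnight, then dosed with colchicine–dendrimer conjugate at 5 μM final from sterile water stock. After 48 h, propidium iodide added 2 min before FACS (excitation 488 nm); dead vs healthy cells counted, reported as % dead cells.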

On to `COc1cc2c(c(OC)c1OC)-c1ccc(OC)c(=O)cc1[C@@H](N(C(C)=O)C(=O)[C@H](CS)NC(=O)[C@H](CC(=O)O)NC(=O)[C@H](Cc1cnc[nH]1)NC(=O)[C@H](CCCNC(=N)N)NC(=O)[C@@H](NC(=O)[C@H](CNC(=O)[C@H](C)NC(=O)[C@H](Cc1cnc[nH]1)NC(=O)[C@H](CCCNC(=N)N)NC(=O)CNC(=O)CCS[C@@H]1O[C@H](CO)[C@H](O)[C@H](O)[C@H]1O)NC(=O)[C@H](C)NC(=O)[C@H](Cc1cnc[nH]1)NC(=O)[C@H](CCCNC(=N)N)NC(=O)CNC(=O)CCS[C@@H]1O[C@H](CO)[C@H](O)[C@H](O)[C@H]1O)[C@@H](C)O)CC2` (I: [Mpa](βGal)GRHA[Dap]TRHD-X1 / II: [Mpa](βGal)GRHA; amide I:6-II:C) [listing 1 of 2 here], for which, in the data set on Jurkat [1], the CC50 came to 1.5 µM. Also, the Activity in the data set with Jurkat [2] is 91%. Take `COc1cc2c(c(OC)c1OC)-c1ccc(OC)c(=O)cc1[C@@H](N(C(C)=O)C(=O)[C@H](CS)NC(=O)[C@H](CC(=O)O)NC(=O)[C@H](CC(C)C)NC(=O)[C@H](Cc1ccc(O)cc1)NC(=O)[C@@H](NC(=O)[C@H](CNC(=O)[C@H](C)NC(=O)[C@H](CO)NC(=O)[C@H](CC(=O)O)NC(=O)[C@H](Cc1ccccc1)NC(=O)CCS[C@@H]1O[C@H](CO)[C@H](O)[C@H](O)[C@H]1O)NC(=O)[C@H](C)NC(=O)[C@H](CO)NC(=O)[C@H](CC(=O)O)NC(=O)[C@H](Cc1ccccc1)NC(=O)CCS[C@@H]1O[C@H](CO)[C@H](O)[C@H](O)[C@H]1O)[C@@H](C)O)CC2` (I: [Mpa](βGal)FDSA[Dap]TYLD-X1 / II: [Mpa](βGal)FDSA; amide I:6-II:C) [listing 1 of 2 here]: the Activity in the data set on MEF is recorded as 68%. The same measure, in the same setting: to `COc1cc2c(c(OC)c1OC)-c1ccc(OC)c(=O)cc1[C@@H](N(C(C)=O)C(=O)[C@H](CS)NC(=O)[C@H](CC(=O)O)NC(=O)[C@H](CC(C)C)NC(=O)[C@H](Cc1ccc(O)cc1)NC(=O)[C@@H](NC(=O)[C@H](CNC(=O)[C@H](C)NC(=O)[C@H](CO)NC(=O)[C@H](CC(N)=O)NC(=O)[C@H](Cc1ccccc1)NC(=O)CCS[C@@H]1O[C@H](CO)[C@H](O)[C@H](O)[C@H]1O)NC(=O)[C@H](C)NC(=O)[C@H](CO)NC(=O)[C@H](CC(N)=O)NC(=O)[C@H](Cc1ccccc1)NC(=O)CCS[C@@H]1O[C@H](CO)[C@H](O)[C@H](O)[C@H]1O)[C@@H](C)O)CC2` (I: [Mpa](βGal)FNSA[Dap]TYLD-X1 / II: [Mpa](βGal)FNSA; amide I:6-II:C) [listing 1 of 2 here] belongs 6%; to `COc1cc2c(c(OC)c1OC)-c1ccc(OC)c(=O)cc1[C@@H](N(C(C)=O)C(=O)[C@H](CS)NC(=O)[C@H](CC(=O)O)NC(=O)[C@H](Cc1cnc[nH]1)NC(=O)[C@H](CCCNC(=N)N)NC(=O)[C@@H](NC(=O)[C@H](CNC(=O)[C@H](C)NC(=O)[C@H](Cc1cnc[nH]1)NC(=O)[C@H](CCCNC(=N)N)NC(=O)CNC(=O)CCS[C@@H]1O[C@H](CO)[C@H](O)[C@H](O)[C@H]1O)NC(=O)[C@H](C)NC(=O)[C@H](Cc1cnc[nH]1)NC(=O)[C@H](CCCNC(=N)N)NC(=O)CNC(=O)CCS[C@@H]1O[C@H](CO)[C@H](O)[C@H](O)[C@H]1O)[C@@H](C)O)CC2` (I: [Mpa](βGal)GRHA[Dap]TRHD-X1 / II: [Mpa](βGal)GRHA; amide I:6-II:C) [listing 2 of 2 here], 51%.

Take `COc1cc2c(c(OC)c1OC)-c1ccc(OC)c(=O)cc1[C@@H](NC(C)=O)CC2` [COLCHICINE]: the CC50 with Jurkat [1] stood at 0.02 µM. In addition, the Activity with Jurkat [2] was found to be 85%; with MEF, 57%. In the case of `COc1cc2c(c(OC)c1OC)-c1ccc(OC)c(=O)cc1[C@@H](N(C(C)=O)C(=O)[C@H](CS)NC(=O)[C@H](CCCCNC(=O)CCS[C@@H]1O[C@H](CO)[C@H](O)[C@H](O)[C@H]1O)NC(=O)[C@H](Cc1ccccc1)NC(=O)[C@H](CCCNC(=N)N)NC(=O)[C@H](CC(N)=O)NC(=O)[C@H](CNC(=O)[C@@H](NC(=O)[C@H](CCC(=O)O)NC(=O)[C@H](CC(N)=O)NC(=O)CNC(=O)CCS[C@@H]1O[C@H](CO)[C@H](O)[C@H](O)[C@H]1O)[C@@H](C)O)NC(=O)[C@@H](NC(=O)[C@H](CCC(=O)O)NC(=O)[C@H](CC(N)=O)NC(=O)CNC(=O)CCS[C@@H]1O[C@H](CO)[C@H](O)[C@H](O)[C@H]1O)[C@@H](C)O)CC2` (I: [Mpa](βGal)GNET[Dap]NRFK(X2)-X1 / II: [Mpa](βGal)GNET; amide I:6-II:C), the outcome in the data set on Jurkat [3] was inactive. For the compound `CC[C@H](C)[C@H](NC(=O)[C@@H]1CCCN1C(=O)[C@H](CNC(=O)[C@@H]1CCCN1C(=O)CNC(=O)[C@H](CC(=O)O)NC(=O)[C@H](CCCCNC(=O)CCS[C@@H]1O[C@H](CO)[C@H](O)[C@H](O)[C@H]1O)NC(=O)CCS[C@@H]1O[C@H](CO)[C@H](O)[C@H](O)[C@H]1O)NC(=O)[C@@H]1CCCN1C(=O)CNC(=O)[C@H](CC(=O)O)NC(=O)[C@H](CCCCNC(=O)CCS[C@@H]1O[C@H](CO)[C@H](O)[C@H](O)[C@H]1O)NC(=O)CCS[C@@H]1O[C@H](CO)[C@H](O)[C@H](O)[C@H]1O)C(=O)N[C@@H](CCC(=O)O)C(=O)N[C@H](C(=O)N[C@@H](CS)C(=O)N(C(C)=O)[C@H]1CCc2cc(OC)c(OC)c(OC)c2-c2ccc(OC)c(=O)cc21)C(C)C` (I: [Mpa](βGal)K(X2)DGP[Dap]PIEV-X1 / II: [Mpa](βGal)K(X2)DGP; amide I:6-II:C), the outcome in the data set with Jurkat [3] was inactive. As for `COc1cc2c(c(OC)c1OC)-c1ccc(OC)c(=O)cc1[C@@H](N(C(C)=O)C(=O)[C@H](CS)NC(=O)[C@H](CC(=O)O)NC(=O)[C@H](CC(C)C)NC(=O)[C@H](Cc1ccc(O)cc1)NC(=O)[C@@H](NC(=O)[C@H](CNC(=O)[C@H](C)NC(=O)[C@H](CO)NC(=O)[C@H](CC(N)=O)NC(=O)[C@H](Cc1ccccc1)NC(=O)CCS[C@@H]1O[C@H](CO)[C@H](O)[C@H](O)[C@H]1O)NC(=O)[C@H](C)NC(=O)[C@H](CO)NC(=O)[C@H](CC(N)=O)NC(=O)[C@H](Cc1ccccc1)NC(=O)CCS[C@@H]1O[C@H](CO)[C@H](O)[C@H](O)[C@H]1O)[C@@H](C)O)CC2` (I: [Mpa](βGal)FNSA[Dap]TYLD-X1 / II: [Mpa](βGal)FNSA; amide I:6-II:C) [listing 2 of 2 here], in the data set on Jurkat [1], the CC50 amounted to 5.52 µM. In the data set with Jurkat [2], the Activity is listed as 19%. As for `COc1cc2c(c(OC)c1OC)-c1ccc(OC)c(=O)cc1[C@@H](N(C(C)=O)C(=O)[C@H](CS)NC(=O)[C@H](CC(=O)O)NC(=O)[C@H](CC(C)C)NC(=O)[C@H](Cc1ccc(O)cc1)NC(=O)[C@@H](NC(=O)[C@H](CNC(=O)[C@H](C)NC(=O)[C@H](CO)NC(=O)[C@H](CC(=O)O)NC(=O)[C@H](Cc1ccccc1)NC(=O)CCS[C@@H]1O[C@H](CO)[C@H](O)[C@H](O)[C@H]1O)NC(=O)[C@H](C)NC(=O)[C@H](CO)NC(=O)[C@H](CC(=O)O)NC(=O)[C@H](Cc1ccccc1)NC(=O)CCS[C@@H]1O[C@H](CO)[C@H](O)[C@H](O)[C@H]1O)[C@@H](C)O)CC2` (I: [Mpa](βGal)FDSA[Dap]TYLD-X1 / II: [Mpa](βGal)FDSA; amide I:6-II:C) [listing 2 of 2 here], in the data set on Jurkat [1], the CC50 was found to be 1.53 µM. Besides, the Activity entry in the data set on Jurkat [2] is “<=91%”.

Regarding `CC[C@H](C)[C@H](NC(=O)[C@@H]1CCCN1C(=O)[C@H](CNC(=O)[C@@H]1CCCN1C(=O)CNC(=O)[C@H](CC(N)=O)NC(=O)[C@H](CCCCNC(=O)CCS[C@@H]1O[C@H](CO)[C@H](O)[C@H](O)[C@H]1O)NC(=O)CCS[C@@H]1O[C@H](CO)[C@H](O)[C@H](O)[C@H]1O)NC(=O)[C@@H]1CCCN1C(=O)CNC(=O)[C@H](CC(N)=O)NC(=O)[C@H](CCCCNC(=O)CCS[C@@H]1O[C@H](CO)[C@H](O)[C@H](O)[C@H]1O)NC(=O)CCS[C@@H]1O[C@H](CO)[C@H](O)[C@H](O)[C@H]1O)C(=O)N[C@@H](CCC(=O)O)C(=O)N[C@H](C(=O)N[C@@H](CS)C(=O)N(C(C)=O)[C@H]1CCc2cc(OC)c(OC)c(OC)c2-c2ccc(OC)c(=O)cc21)C(C)C` (I: [Mpa](βGal)K(X2)NGP[Dap]PIEV-X1 / II: [Mpa](βGal)K(X2)NGP; amide I:6-II:C), in the data set with Jurkat [3], the result was inactive. As to `COc1cc2c(c(OC)c1OC)-c1ccc(OC)c(=O)cc1[C@@H](N(C(C)=O)C(=O)[C@H](CS)NC(=O)[C@H](CCCCNC(=O)CCS[C@@H]1O[C@H](CO)[C@H](O)[C@H](O)[C@H]1O)NC(=O)[C@H](Cc1ccccc1)NC(=O)[C@H](CCCNC(=N)N)NC(=O)[C@H](CC(N)=O)NC(=O)[C@H](CNC(=O)[C@@H](NC(=O)[C@H](CCC(=O)O)NC(=O)[C@H](CC(=O)O)NC(=O)CNC(=O)CCS[C@@H]1O[C@H](CO)[C@H](O)[C@H](O)[C@H]1O)[C@@H](C)O)NC(=O)[C@@H](NC(=O)[C@H](CCC(=O)O)NC(=O)[C@H](CC(=O)O)NC(=O)CNC(=O)CCS[C@@H]1O[C@H](CO)[C@H](O)[C@H](O)[C@H]1O)[C@@H](C)O)CC2` (I: [Mpa](βGal)GDET[Dap]NRFK(X2)-X1 / II: [Mpa](βGal)GDET; amide I:6-II:C), the result in the data set with Jurkat [3] was inactive.
